Experimental findings from ChEMBL document CHEMBL1177705, “Synthesis and biological characterization of the histone deacetylase inhibitor largazole and C7- modified analogues” (J Med Chem, 2010) are described below.

SMILES strings stand for the structures. Active and inactive are the calls of the source. The calls are words filed in the database; no cut-off is given here.

Experiment [1] deals with NB-4. As to the kind of experiment: Cell cycle arrest in human NB4 cells assessed as increase in accumulation at pre-G1 phase at 1 uM after 24 hrs by FACS analysis. Format: functional, cell-based. In outline:
(§1)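 NB4 acute promyelocytic leukemia cells grown in RPMI 1640 with heat-inactivated FBS, glutamine, antibiotics, 37 °C, 5% CO2. Compounds given from DMSO. They were kept 30 min in the dark, then DNA content was read by flow cytometry with the pre-G1 fraction scored. Run in triplicate.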

In experiment [2] the test system is NB-4. As to the kind of experiment: Effect on differentiation of human NB4 cells assessed as induction of CD11c expression at 5 uM after 48 hrs by propidium iodide staining-base FACS analysis. Format: functional. In outline: (§2)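 NB4 cells in RPMI 1640/FBS at 37 °C, 5% CO2, treated with compounds from DMSO. 2.5 × 10^5 cells were pelleted and PBS-washed, then stained 30 min at 4 °C in the dark with PE-anti-CD11c, with PE-IgG as isotype background control. Cells were resuspended in PBS with 0.25 μg/mL PI and analysed by flow cytometry, excluding PI-positive cells. Run in triplicate.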

In experiment [3] the test system is NB-4. As to the kind of experiment: Cell cycle arrest in human NB4 cells assessed as increase in accumulation at pre-G1 phase at 5 uM after 24 hrs by FACS analysis. Format: functional, cell-based. An outline of the steps: as §1
In experiment [4] the test system is NB-4. As to the kind of experiment: Induction of p21WAF1/CIP1 expression in human NB4 cells at 5 uM after 24 hrs by Western blot analysis. Type of experiment: functional, cell-based. An outline of the steps:
(§3)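 NB4 cells treated with compounds from DMSO, harvested and PBS-washed. Lysis was 15 min at 4 °C in 50 mM Tris-HCl pH 7.4, 150 mM NaCl, 1% NP40, 10 mM NaF, 1 mM PMSF and protease inhibitors, then spun 30 min at 4 °C. Protein was measured by Bradford and lysates immunoblotted, with ERK1 as loading control.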

Experiment [5] deals with Tubulin (Homo sapiens) (UniProt P68371+Q9H4B7+P0DPH7+P68366+Q13509+Q71U36+P04350+Q3ZCM7+P07437+P68363+Q9BQE3+Q6PEY2+Q13885+Q9BVA1+Q9BUF5). As to the kind of experiment: Inhibition of HDAC in human NB4 cells assessed as increase in acetylate tubulin level at 5 uM after 24 hrs by Western blot analysis. Type of experiment: cell-based. The note with it: NB-4. An outline of the steps:
as §3

Experiment [6] has as its target Histone deacetylase 4 (Homo sapiens, UniProt P56524). Kind of experiment: Inhibition of human recombinant HDAC4 after 15 mins by fluorimetric assay.
Experiment [7] has as its target Histone deacetylase (Homo sapiens) (UniProt Q13547+O15379+Q9UBN7+Q92769+Q9UQL6+Q8WUI4+Q9BY41+Q96DB2+P56524+Q9UKV0+Q969S8). To be noted: NB-4, at 5 µM.
Experiment [8] concerns NB-4. Kind of experiment: Effect on differentiation of human NB4 cells assessed as induction of CD11c expression at 5 uM after 24 hrs by propidium iodide staining-base FACS analysis. Type of experiment: functional. An outline of the steps:
as §2

Experiment [9] has as its target T1, Histone deacetylase 1 (Homo sapiens, UniProt Q13547). Kind of experiment: Inhibition of human recombinant HDAC1 after 15 mins by fluorimetric assay.
Experiment [10] addresses T1, Histone deacetylase 1. Kind of experiment: Ratio of compound IC50 to largazole IC50 for human recombinant HDAC1. An outline of the steps: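 Enzyme was preincubated with compound 15 min at 37 °C, then 50 μM specific fluorogenic substrate was added. Reaction ran 1 h at 37 °C with gentle shaking, read by fluorescence; IC50 derived.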
Experiment [11] addresses T1, Histone deacetylase 1. As to the kind of experiment: Ratio of largazole IC50 to compound IC50 for human recombinant HDAC1.
Experiment [12] relates to NB-4. As to the kind of experiment: Cell cycle arrest in human NB4 cells assessed as mild increase in accumulation at pre-G1 phase at 5 uM after 48 hrs by FACS analysis. Type of experiment: functional, cell-based. In outline:
as §1

T1 sequence (Q13547 whole entry): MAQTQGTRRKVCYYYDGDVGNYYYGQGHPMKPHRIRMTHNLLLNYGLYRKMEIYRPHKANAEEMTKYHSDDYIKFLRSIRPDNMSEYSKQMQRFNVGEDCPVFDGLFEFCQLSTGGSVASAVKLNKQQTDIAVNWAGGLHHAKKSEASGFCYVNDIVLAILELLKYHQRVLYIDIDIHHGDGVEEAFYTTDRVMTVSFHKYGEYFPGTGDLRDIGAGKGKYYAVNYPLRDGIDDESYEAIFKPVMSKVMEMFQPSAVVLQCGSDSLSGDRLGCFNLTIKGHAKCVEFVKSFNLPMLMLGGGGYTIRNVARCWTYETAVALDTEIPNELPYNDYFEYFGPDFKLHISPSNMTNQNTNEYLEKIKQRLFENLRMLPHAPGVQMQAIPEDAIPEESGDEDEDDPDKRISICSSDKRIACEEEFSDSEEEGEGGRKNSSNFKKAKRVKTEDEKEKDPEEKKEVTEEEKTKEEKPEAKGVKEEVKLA
Histone deacetylase 4, sequence (P56524 whole entry): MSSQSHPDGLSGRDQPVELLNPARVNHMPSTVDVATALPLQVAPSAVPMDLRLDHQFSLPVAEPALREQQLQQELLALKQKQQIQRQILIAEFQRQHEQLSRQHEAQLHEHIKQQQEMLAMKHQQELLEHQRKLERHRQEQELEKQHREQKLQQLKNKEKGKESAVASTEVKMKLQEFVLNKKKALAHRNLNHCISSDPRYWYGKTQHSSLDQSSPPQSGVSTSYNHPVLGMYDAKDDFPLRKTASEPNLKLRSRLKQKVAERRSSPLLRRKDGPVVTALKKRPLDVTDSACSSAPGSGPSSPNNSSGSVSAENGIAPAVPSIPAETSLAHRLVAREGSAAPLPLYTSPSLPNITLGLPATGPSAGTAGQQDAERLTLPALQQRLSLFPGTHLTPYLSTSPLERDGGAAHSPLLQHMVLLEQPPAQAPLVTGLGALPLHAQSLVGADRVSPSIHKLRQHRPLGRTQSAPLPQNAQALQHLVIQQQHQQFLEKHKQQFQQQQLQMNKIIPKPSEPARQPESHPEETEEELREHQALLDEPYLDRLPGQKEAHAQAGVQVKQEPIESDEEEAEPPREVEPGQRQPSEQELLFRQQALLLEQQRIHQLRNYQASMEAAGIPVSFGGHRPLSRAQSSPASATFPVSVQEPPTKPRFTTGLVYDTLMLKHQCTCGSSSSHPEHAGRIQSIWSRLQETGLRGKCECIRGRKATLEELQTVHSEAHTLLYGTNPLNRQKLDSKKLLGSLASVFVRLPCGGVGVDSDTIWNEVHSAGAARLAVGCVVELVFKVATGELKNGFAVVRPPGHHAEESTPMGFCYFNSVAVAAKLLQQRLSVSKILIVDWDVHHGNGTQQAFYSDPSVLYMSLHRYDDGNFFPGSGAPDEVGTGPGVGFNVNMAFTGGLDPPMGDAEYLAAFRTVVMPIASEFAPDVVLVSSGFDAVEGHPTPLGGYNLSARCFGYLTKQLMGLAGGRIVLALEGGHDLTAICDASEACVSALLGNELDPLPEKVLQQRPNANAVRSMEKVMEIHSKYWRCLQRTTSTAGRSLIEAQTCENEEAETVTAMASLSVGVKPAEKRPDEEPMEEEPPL

In the case of `CC1=C(/C=C/C(C)=C/C=C/C(C)=C/C(=O)O)C(C)(C)CCC1`, the result in experiment [1] was Active.

Turning to `CCCCCCCC(=O)SCC/C=C/[C@@H]1CC(=O)NCc2nc(cs2)C2=N[C@@](Cc3ccccc3)(CS2)C(=O)N[C@@H](C(C)C)C(=O)O1`, the Activity in experiment [2] and in [8] was 5% each time. Besides, the outcome in [3], in [4] and in [1] was Active. In experiment [5], the “increase in acetylated tubulin (active/not active)” value (from here on “increase … (active/not active)”) was “Active”. Besides, the figures for the IC50 in [6] and in experiment [9] were 3000 nM and 4.5 nM, respectively. Besides, in [7], the inhibition result was “Active”.

In the case of `CCCCCCCC(=O)SCC/C=C/[C@@H]1CC(=O)NCc2nc(cs2)C2=N[C@@](CC)(CS2)C(=O)N[C@@H](C(C)C)C(=O)O1`, the Activity in [2] and in [8] was 5% in each case. The result in [3], in experiment [4] and in experiment [1] was Active. Moreover, in [10], the Ratio IC50 was 10. In [5], the “increase … (active/not active)” value is “Active”. The IC50 in experiment [6] worked out at 4900 nM; in experiment [9] it was 161 nM. Also, the inhibition result in experiment [7] was “Active”.

Take `CCCCCCCC(=O)SCC/C=C/[C@@H]1CC(=O)NCc2nc(cs2)C2=N[C@@H](CS2)C(=O)N[C@@H](C(C)C)C(=O)O1`: the Activity in experiment [2] and in experiment [8] was 5% each time. The outcome in experiment [3], in [4] and in experiment [1] was Active. Also, the “increase … (active/not active)” value in experiment [5] is “Active”. Also, the figures for the IC50 in [6] and in [9] were 7500 nM and 13.7 nM, respectively. The inhibition result in experiment [7] is “Active”.

Turning to `CCCCCCCC(=O)SCC/C=C/[C@@H]1CC(=O)NCc2nc(cs2)C2=N[C@@](C)(CS2)C(=O)N[C@@H](C(C)C)C(=O)O1` [LARGAZOLE], the Activity in experiment [2] and in experiment [8] was 5% throughout. Besides, the outcome in experiment [3], in [4] and in [1] was Active. The “increase … (active/not active)” value in [5] was “Active”. Moreover, the IC50 amounted to 3000 nM in [6] and 11.4 nM in experiment [9]. Further, the inhibition result in [7] was “Active”.

Consider `O=C(CCCCCCC(=O)Nc1ccccc1)NO`, for which the outcome in experiment [3] and in [4] was Active. Further, the “increase … (active/not active)” value in experiment [5] is “Active”.

Regarding `Nc1ccccc1NC(=O)c1ccc(CNC(=O)OCc2cccnc2)cc1`, the result in experiment [3] and in experiment [4] was Active.

For `CCCCCCCC(=O)SCC/C=C/[C@@H]1CC(=O)NCc2nc(cs2)-c2nc(cs2)C(=O)N[C@@H](C(C)C)C(=O)O1`, the Activity in experiment [2] and in experiment [8] was 5% in each case. For the same molecule, the outcome in [3] was inactive. Also, in [11], the Ratio IC50 stood at 2. The result in experiment [12] was Active. Further, the “increase … (active/not active)” value in experiment [5] was “inactive”. Besides, the half-inhibitory concentration (IC50) was 3000 nM in experiment [6] and 4.7 nM in experiment [9]. For the same molecule, the inhibition entry in [7] is “Active”.
